Assay results from ChEMBL document CHEMBL4304750, “Novel Anthraquinone Compounds Induce Cancer Cell Death through Paraptosis” (ACS Med Chem Lett, 2019).
One block for each molecule: values may come before it. Active and inactive are the calls of the source. The rule behind the calls is not given here.

How the values were obtained:
SMMC-7721 [1] = test: Induction of cytoplasmic vacuolation in human SMMC7721 cells assessed as vacuolar cell formation and appearance of apoptotic cells at 3 to 10 uM incubated for 48 hrs by phase contrast microscopy; type: functional, cell-based
SMMC-7721 [2] = test: Induction of apoptosis with PS translocation in human SMMC7721 cells at 3 to 10 uM incubated for 48 hrs by Annexin V-FITC and propidium iodide staining based flow cytometry; type: functional, cell-based
Procedure, shortened: (§1)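 After 48 h treatment, SMMC-7721 cells were collected, stained with annexin V-FITC plus PI, and analysed by flow cytometry for PS externalization/apoptotic fraction.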

CNE [3] = test: Antiproliferative activity against human CNE1 cells assessed as reduction in cell viability incubated for 48 hrs by MTT assay; type: functional, cell-based
CNE-2 [4] = test: Antiproliferative activity against human CNE2 cells assessed as reduction in cell viability incubated for 48 hrs by MTT assay; type: functional, cell-based
HepG2 [5] = test: Antiproliferative activity against human HepG2 cells assessed as reduction in cell viability incubated for 48 hrs by MTT assay; type: functional, cell-based
SMMC-7721 [6] = test: Antiproliferative activity against human SMMC7721 assessed as reduction in cell viability incubated for 48 hrs by MTT assay; type: functional, cell-based
CNE [7] = test: Induction of cell vacuole formation in human CNE1 cells at 5 uM incubated for 24 hrs by phase contrast microscopy; type: functional, cell-based
CNE-2 [8] = test: Induction of cell vacuole formation in human CNE2 cells at 5 uM incubated for 24 hrs by phase contrast microscopy; type: functional, cell-based
HepG2 [9] = test: Induction of cell vacuole formation in human HepG2 cells at 5 uM incubated for 24 hrs by phase contrast microscopy; type: functional, cell-based
SMMC-7721 [10] = test: Induction of cell vacuole formation in human SMMC7721cells at 5 uM incubated for 24 hrs by phase contrast microscopy; type: functional, cell-based
SMMC-7721 [11] = test: Induction of paraptosis in human SMMC7721 cells assessed as increase in GRP78 expression by Western blot analysis; type: functional, cell-based
SMMC-7721 [12] = test: Induction of paraptosis in human SMMC7721 cells assessed as increase in LC3-II/LC3-I expression ratio by Western blot analysis; type: functional, cell-based
SMMC-7721 [13] = test: Decrease in p62 expression level in human SMMC7721 cells by Western blot analysis; type: functional, cell-based
SMMC-7721 [14] = test: Antiproliferative activity against human SMMC7721 assessed as reduction in cell viability incubated for 48 hrs by CCK-8 assay; type: functional, cell-based; settings: SMMC-7721, 48 h
SMMC-7721 [15] = test: Induction of cytoplasmic vacuolation in human SMMC7721 cells assessed as increase in number of vacuoles formation with shrinked volume of vacuoles at 3 to 10 uM incubated for 48 hrs by inverted phase contrast microscopy; type: functional, cell-based
SMMC-7721 [16] = test: Induction of cell morphological changes in human SMMC7721 cells assessed as cell shrinkage at 3 to 10 uM incubated for 48 hrs by HE staining based light microscopy; type: functional
Procedure, shortened: (§2)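 Haematoxylin-eosin staining of SMMC-7721 cells after 48 h treatment, examined by light microscopy.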

SMMC-7721 [17] = test: Induction of cell morphological changes in human SMMC7721 cells assessed as cytoplasmic loss at 3 to 10 uM incubated for 48 hrs by H and E staining based light microscopy; type: functional; procedure, shortened: as §2
SMMC-7721 [18] = test: Induction of endoplasmic reticulum vacuolation in human SMMC7721 cells assessed as nuclei shrank and appearance of vacuoles surrounded by positive ER-specific markers at 3 to 5 uM incubated for 48 hrs by ER-tracker red and Hoechst 33342 staining based laser scanning confocal microscopy; type: functional, cell-based
SMMC-7721 [19] = test: Induction of endoplasmic reticulum vacuolation in human SMMC7721 cells assessed as increase in vacuole formation and entire ER cytoplasm occupied with vacuole with loss of cell contents at 3 to 5 uM incubated for 48 hrs by ER-tracker red and Hoechst 33342 staining based laser scanning confocal microscopy; type: functional
SMMC-7721 [20] = test: Induction of cell morphological changes in human SMMC7721 cells assessed as appearance of large vacuoles in cytoplasm at 5 uM incubated for 48 hrs by transmission electron microscopy; type: functional, cell-based
Procedure, shortened: (§3)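 SMMC-7721 cells incubated 48 h at 5 μM, alongside untreated control cells, then imaged by transmission electron microscopy. ER, mitochondria, Golgi, nucleus, membrane and autophagosomes/apoptotic bodies were inspected.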

SMMC-7721 [21] = test: Induction of endoplasmic reticulum vacuolation in human SMMC7721 cells assessed as vacuole derivatization by expansion and swelling of rough ER with vacuoles wrapped in monolayer membranes with loss of ER structure integrity at 5 uM incubated for 48 hrs by transmission electron microscopy; type: functional, cell-based; procedure, shortened: as §3
SMMC-7721 [22] = test: Induction of mitochondrial swelling, vacuoles and ridges disappearance and loss of mitochondrial and golgi apparatus structural integrity in human SMMC7721 cells at 5 uM incubated for 48 hrs by transmission electron microscopy; type: functional, cell-based; procedure, shortened: as §3
HepG2 [23] = test: Antiproliferative activity against human HepG2 cells assessed as reduction in cell viability incubated for 48 hrs by CCK-8 assay; type: functional, cell-based
CNE-2 [24] = test: Antiproliferative activity against human CNE2 cells assessed as reduction in cell viability incubated for 48 hrs by CCK-8 assay; type: functional, cell-based
SMMC-7721 [25] = test: Antiproliferative activity against human SMMC7721 cells assessed as decrease in cell viability incubated for 48 hrs by CCK-8 assay; type: functional, cell-based
Procedure, shortened: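 SMMC-7721 cells exposed 48 h to 3, 5 or 10 μM, then viability read by CCK-8 assay.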

SMMC-7721 [26] = test: Induction of apoptosis in human SMMC7721 cells assessed as viable cells with normal cell membrane at 10 uM incubated for 48 hrs by Annexin V-FITC and propidium iodide staining based flow cytometry; type: functional; procedure, shortened: as §1
SMMC-7721 [27] = test: Induction of cell cycle arrest in human SMMC7721 cells at 3 to 10 uM incubated for 48 hrs by propidium iodide staining based flow cytometry; type: functional
SMMC-7721 [28] = test: Effect on cleaved caspase 3 level in human SMMC7721 cells at antiproliferative IC60 incubated for 12 to 48 hrs by Western blot analysis; type: functional, cell-based
Procedure, shortened: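 SMMC-7721 cells were treated 12, 24 and 48 h, with cisplatin as apoptosis positive control. Extracts were immunoblotted for procaspase-3 and cleaved caspase-3, with β-actin as loading control.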

SMMC-7721 [29] = test: Induction of endoplasmic reticulum stress in human SMMC7721 cells assessed as increase in GRP78 expression at 3 uM by Western blot analysis; type: functional, cell-based; settings: TDE = time-dependent effect
SMMC-7721 [30] = test: Increase in LC3-II/LC3-I expression ratio in human SMMC7721 cells at 3 uM incubated for 12 to 48 hrs by Western blot analysis; type: functional, cell-based
SMMC-7721 [31] = test: Inhibition of autophagosome formation in human SMMC7721 cells assessed as increase in p62 level at 3 uM incubated for 12 to 48 hrs by Western blot analysis; type: functional, cell-based
CNE [32] = test: Antiproliferative activity against human CNE1 cells assessed as reduction in cell viability incubated for 48 hrs by CCK-8 assay; type: functional, cell-based
CNE [33] = test: Induction of cell vacuole formation in human CNE1 cells at 3 to 5 uM incubated for 48 hrs by phase contrast microscopy; type: functional, cell-based
CNE-2 [34] = test: Induction of cell vacuole formation in human CNE2 cells at 3 to 5 uM incubated for 48 hrs by phase contrast microscopy; type: functional, cell-based
HepG2 [35] = test: Induction of cell vacuole formation in human HepG2 cells at 3 to 5 uM incubated for 48 hrs by phase contrast microscopy; type: functional, cell-based
SMMC-7721 [36] = test: Induction of cell morphological changes in human SMMC7721 cells assessed as appearance of small vacuoles in cytoplasm at 5 uM incubated for 48 hrs by transmission electron microscopy; type: functional, cell-based; procedure, shortened: as §3
SMMC-7721 [37] = test: Induction of cell morphological changes in human SMMC7721 cells assessed as nuclear chromatin pyknosis at 3 to 10 uM incubated for 48 hrs by H and E staining based light microscopy; type: functional; procedure, shortened: as §2
SMMC-7721 [38] = test: Induction of cell morphological changes in human SMMC7721 cells assessed as change in cell membrane structure at 5 uM incubated for 48 hrs by transmission electron microscopy; type: functional, cell-based; procedure, shortened: as §3
SMMC-7721 [39] = test: Induction of cell morphological changes in human SMMC7721 cells assessed as appearance of concentrated nucleus at 5 uM incubated for 48 hrs by transmission electron microscopy; type: functional, cell-based; procedure, shortened: as §3
SMMC-7721 [40] = test: Induction of cell morphological changes in human SMMC7721 cells assessed as appearance of smaller nucleus at 5 uM incubated for 48 hrs by transmission electron microscopy; type: functional, cell-based; procedure, shortened: as §3
SMMC-7721 [41] = test: Induction of cell morphological changes in human SMMC7721 cells assessed as autophagosome formation at 5 uM incubated for 48 hrs by transmission electron microscopy; type: functional, cell-based; procedure, shortened: as §3
SMMC-7721 [42] = test: Induction of cell morphological changes in human SMMC7721 cells assessed as formation of apoptotic bodies at 5 uM incubated for 48 hrs by transmission electron microscopy; type: functional, cell-based; procedure, shortened: as §3
SMMC-7721 [43] = test: Induction of cell morphological changes in human SMMC7721 cells assessed as swelling of mitochondria at 5 uM incubated for 48 hrs by transmission electron microscopy; type: functional, cell-based; procedure, shortened: as §3
SMMC-7721 [44] = test: Induction of cell morphological changes in human SMMC7721 cells assessed as vacuole formation in mitochondria at 5 uM incubated for 48 hrs by transmission electron microscopy; type: functional, cell-based; procedure, shortened: as §3
SMMC-7721 [45] = test: Induction of cell morphological changes in human SMMC7721 cells assessed as appearance of ridges in mitochondria at 5 uM incubated for 48 hrs by transmission electron microscopy; type: functional, cell-based; procedure, shortened: as §3
SMMC-7721 [46] = test: Induction of cytoplasmic vacuolation in human SMMC7721 cells at 10 uM incubated for 48 hrs by phase contrast microscopy; type: functional, cell-based

SMILES: O=C(OCCN1CCCCC1)c1cc(OCc2ccccc2)c2c(c1)C(=O)c1cccc(OCc3ccccc3)c1C2=O
Activity (SMMC-7721 [1]): Active
Activity (SMMC-7721 [2]): Active
inhibition (CNE [3]): Active
inhibition (CNE-2 [4]): Active
inhibition (HepG2 [5]): Active
inhibition (SMMC-7721 [6]): Active
Activity (CNE [7]): Active
Activity (CNE-2 [8]): Active
Activity (HepG2 [9]): Active
Activity (SMMC-7721 [10]): Active

SMILES: O=C1c2cccc(OCc3ccccc3)c2C(=O)c2c(OCc3ccccc3)cc(C(=O)N3CCN(CCO)CC3)cc21
inhibition (CNE [3]): Active
inhibition (CNE-2 [4]): Active
inhibition (HepG2 [5]): Active
inhibition (SMMC-7721 [6]): Active
Activity (CNE [7]): Active
Activity (CNE-2 [8]): Active
Activity (HepG2 [9]): Active
Activity (SMMC-7721 [10]): Active

SMILES: O=C(O)c1cc(O)c2c(c1)C(=O)c1cccc(O)c1C2=O
Activity (SMMC-7721 [11]): inactive
Activity (SMMC-7721 [12]): inactive
inhibition (SMMC-7721 [13]): inactive

IC50 (SMMC-7721 [14]): 1.5 µM
SMILES: O=C(NCCO)c1cc(OCc2ccccc2)c2c(c1)C(=O)c1cccc(OCc3ccccc3)c1C2=O
Activity (SMMC-7721 [15]): Active
Activity (SMMC-7721 [16]): Active
Activity (SMMC-7721 [17]): Active
Activity (SMMC-7721 [18]): Active
Activity (SMMC-7721 [19]): Active
Activity (SMMC-7721 [20]): Active
Activity (SMMC-7721 [21]): Active
Activity (SMMC-7721 [22]): Active
inhibition (HepG2 [23]): Active
inhibition (CNE-2 [24]): Active
inhibition (SMMC-7721 [25]): Dose-dependent effect
Activity (SMMC-7721 [2]): inactive
Activity (SMMC-7721 [26]): 22.42%
Activity (SMMC-7721 [27]): inactive
Activity (SMMC-7721 [28]): inactive
Activity (SMMC-7721 [29]): Tde
Activity (SMMC-7721 [30]): Active
inhibition (SMMC-7721 [31]): Active
Activity (SMMC-7721 [11]): Active
Activity (SMMC-7721 [12]): Active
inhibition (SMMC-7721 [13]): inactive
inhibition (CNE [32]): Active
Activity (CNE [7]): Active
Activity (CNE-2 [8]): Active
Activity (HepG2 [9]): Active
Activity (CNE [33]): Active
Activity (SMMC-7721 [10]): Active
Activity (CNE-2 [34]): Active
Activity (HepG2 [35]): Active
Activity (SMMC-7721 [36]): Active
Activity (SMMC-7721 [37]): Active
Activity (SMMC-7721 [38]): inactive
Activity (SMMC-7721 [39]): Active
Activity (SMMC-7721 [40]): Active
Activity (SMMC-7721 [41]): inactive
Activity (SMMC-7721 [42]): inactive
Activity (SMMC-7721 [43]): Active
Activity (SMMC-7721 [44]): Active
Activity (SMMC-7721 [45]): inactive

SMILES: O=C(O)c1cc(OCc2ccccc2)c2c(c1)C(=O)c1cccc(OCc3ccccc3)c1C2=O
Activity (SMMC-7721 [11]): Active
Activity (SMMC-7721 [12]): inactive
inhibition (SMMC-7721 [13]): inactive
Activity (SMMC-7721 [46]): Active
